Measurements as given in ChEMBL document CHEMBL2163325, “Discovery of phosphoinositide 3-kinases (PI3K) p110β isoform inhibitor 4-[2-hydroxyethyl(1-naphthylmethyl)amino]-6-[(2S)-2-methylmorpholin-4-yl]-1H-pyrimidin-2-one, an effective antithrombotic agent without associated bleeding and insulin resistance” (Bioorg Med Chem Lett, 2012).
Values after ≈ are worked out from the molar mass of the structure shown.

Legend:
[1] = Fraction unbound in dog plasma after 18 hrs by equilibrium dialysis method; type: ADME, cell-free, Canis lupus familiaris
How it was run: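 Unbound plasma fraction determined by equilibrium dialysis, 18 h at 37 °C.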

[2] = target: T1, A-type voltage-gated potassium channel KCND3 (Homo sapiens, UniProt Q9UK17); assay: Inhibition of human KV4.3 expressed in CHO cells at 31.6 uM by patch clamp assay; type: cell-based
T1 sequence (Q9UK17 whole entry): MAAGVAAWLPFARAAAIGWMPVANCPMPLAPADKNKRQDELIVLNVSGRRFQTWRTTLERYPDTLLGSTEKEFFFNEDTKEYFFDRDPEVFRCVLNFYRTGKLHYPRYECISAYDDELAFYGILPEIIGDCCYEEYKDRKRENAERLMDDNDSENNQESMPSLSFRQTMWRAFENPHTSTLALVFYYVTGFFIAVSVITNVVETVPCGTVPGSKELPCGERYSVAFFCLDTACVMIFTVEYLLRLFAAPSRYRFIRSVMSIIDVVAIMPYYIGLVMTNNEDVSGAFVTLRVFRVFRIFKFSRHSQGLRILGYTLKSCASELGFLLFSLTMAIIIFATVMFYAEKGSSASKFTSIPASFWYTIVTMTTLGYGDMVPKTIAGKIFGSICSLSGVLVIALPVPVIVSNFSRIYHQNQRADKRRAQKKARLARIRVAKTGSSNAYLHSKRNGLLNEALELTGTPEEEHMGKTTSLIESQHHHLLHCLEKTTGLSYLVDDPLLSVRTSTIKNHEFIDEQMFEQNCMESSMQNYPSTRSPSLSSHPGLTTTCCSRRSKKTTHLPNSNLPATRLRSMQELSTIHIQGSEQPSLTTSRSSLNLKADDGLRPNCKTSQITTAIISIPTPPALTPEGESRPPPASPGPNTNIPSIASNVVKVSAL

[3] = target: Phosphatidylinositol 4,5-bisphosphate 3-kinase catalytic subunit beta isoform (Homo sapiens, UniProt P42338); assay: Inhibition of human recombinant His6-tagged PI3K p110beta expressed in baculovirus infected cells using DiC8-PI(4,5)P2 as substrate after 20 mins by AlphaScreen assay
Phosphatidylinositol 4,5-bisphosphate 3-kinase catalytic subunit beta isoform, sequence (P42338 whole entry, canonical isoform): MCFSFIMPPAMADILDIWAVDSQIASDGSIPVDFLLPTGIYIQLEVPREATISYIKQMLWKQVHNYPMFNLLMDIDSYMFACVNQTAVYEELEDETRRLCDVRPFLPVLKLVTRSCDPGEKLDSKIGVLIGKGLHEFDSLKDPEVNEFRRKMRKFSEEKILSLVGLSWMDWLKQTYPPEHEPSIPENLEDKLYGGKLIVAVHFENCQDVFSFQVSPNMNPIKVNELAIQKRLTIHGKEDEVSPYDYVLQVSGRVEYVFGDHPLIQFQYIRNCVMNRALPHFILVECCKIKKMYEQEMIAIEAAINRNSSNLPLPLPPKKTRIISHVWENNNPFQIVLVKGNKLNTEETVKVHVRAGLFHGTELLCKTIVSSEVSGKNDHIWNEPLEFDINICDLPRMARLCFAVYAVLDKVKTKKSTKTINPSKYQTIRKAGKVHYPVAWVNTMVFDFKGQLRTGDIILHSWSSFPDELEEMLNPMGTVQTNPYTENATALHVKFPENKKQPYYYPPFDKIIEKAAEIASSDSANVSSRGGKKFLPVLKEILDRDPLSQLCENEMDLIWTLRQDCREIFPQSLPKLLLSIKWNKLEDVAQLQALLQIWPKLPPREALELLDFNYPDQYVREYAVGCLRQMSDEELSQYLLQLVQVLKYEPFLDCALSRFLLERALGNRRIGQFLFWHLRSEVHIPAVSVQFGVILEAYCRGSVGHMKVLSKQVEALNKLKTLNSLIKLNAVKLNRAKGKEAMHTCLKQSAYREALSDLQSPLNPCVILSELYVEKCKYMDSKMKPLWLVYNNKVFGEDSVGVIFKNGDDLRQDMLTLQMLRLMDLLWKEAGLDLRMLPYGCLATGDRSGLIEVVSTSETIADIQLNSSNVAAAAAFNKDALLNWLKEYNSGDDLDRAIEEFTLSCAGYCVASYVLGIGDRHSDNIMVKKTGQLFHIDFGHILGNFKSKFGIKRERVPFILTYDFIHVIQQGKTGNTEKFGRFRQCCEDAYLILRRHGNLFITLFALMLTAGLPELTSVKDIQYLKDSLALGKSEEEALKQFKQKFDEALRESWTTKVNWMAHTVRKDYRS

[4] = Toxicity in human adipocytes assessed as inhibition of insulin-induced glucose uptake at 3 to 40 uM; type: cell-based; conditions: adipocyte
[5] = Solubility of the compound in HBSS buffer at pH 7.4 by LC-MS analysis; type: physicochemical
Rattus norvegicus = assay: Toxicity in overnight fasted Sprague-Dawley rat assessed as induction of insulin resistance at 0.2 to 1.6 ug/kg/min administered as infusion for 30 mins; conditions: in vivo, iv, 0.5 h
[6] = target: Voltage-gated potassium channel, IKs; KCNQ1(Kv7.1)/KCNE1(MinK) (Homo sapiens, UniProt P51787+P15382); assay: Inhibition of human IKs expressed in CHO cells at 31.6 uM by patch clamp assay; type: cell-based
Voltage-gated potassium channel, IKs; KCNQ1(Kv7.1)/KCNE1(MinK), sequence (P51787 whole entry): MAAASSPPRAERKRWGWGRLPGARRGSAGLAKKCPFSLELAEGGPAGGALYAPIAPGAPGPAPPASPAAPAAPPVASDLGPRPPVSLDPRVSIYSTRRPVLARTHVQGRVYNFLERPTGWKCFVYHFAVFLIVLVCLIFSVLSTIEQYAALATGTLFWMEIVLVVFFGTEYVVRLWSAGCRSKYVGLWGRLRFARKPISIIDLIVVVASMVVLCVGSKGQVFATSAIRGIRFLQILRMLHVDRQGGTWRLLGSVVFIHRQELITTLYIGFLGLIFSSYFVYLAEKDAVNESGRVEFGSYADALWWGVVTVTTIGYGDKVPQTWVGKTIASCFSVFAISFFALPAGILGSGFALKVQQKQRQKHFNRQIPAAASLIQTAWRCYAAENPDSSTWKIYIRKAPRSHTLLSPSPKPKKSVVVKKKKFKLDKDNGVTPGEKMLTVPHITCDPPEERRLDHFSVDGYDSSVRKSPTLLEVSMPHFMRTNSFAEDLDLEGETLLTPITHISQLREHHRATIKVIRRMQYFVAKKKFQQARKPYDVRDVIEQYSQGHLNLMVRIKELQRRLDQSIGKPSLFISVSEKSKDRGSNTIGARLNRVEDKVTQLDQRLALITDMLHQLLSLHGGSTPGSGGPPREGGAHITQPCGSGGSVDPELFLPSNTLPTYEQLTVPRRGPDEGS

Cytochrome P450 2C9 = Cytochrome P450 2C9 (Homo sapiens, UniProt P11712); assay: Inhibition of CYP2C9; type: ADME
Cytochrome P450 2C9, sequence (P11712 whole entry, the tested form may be a part): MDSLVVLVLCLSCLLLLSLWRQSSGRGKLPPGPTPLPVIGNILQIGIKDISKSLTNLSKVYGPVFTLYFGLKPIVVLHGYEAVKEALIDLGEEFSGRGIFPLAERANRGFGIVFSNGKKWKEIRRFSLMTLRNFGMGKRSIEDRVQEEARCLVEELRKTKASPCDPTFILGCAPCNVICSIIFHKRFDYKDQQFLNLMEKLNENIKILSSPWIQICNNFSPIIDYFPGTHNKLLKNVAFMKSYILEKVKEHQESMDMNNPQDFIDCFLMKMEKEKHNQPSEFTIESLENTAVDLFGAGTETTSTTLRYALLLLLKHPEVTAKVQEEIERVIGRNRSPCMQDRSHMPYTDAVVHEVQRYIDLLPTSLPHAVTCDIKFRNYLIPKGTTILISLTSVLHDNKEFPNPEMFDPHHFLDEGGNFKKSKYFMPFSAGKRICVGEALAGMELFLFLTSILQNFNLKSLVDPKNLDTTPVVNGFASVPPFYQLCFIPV

Canis familiaris = assay: Antithrombotic activity in Beagle dog assessed as concentration required to increase bleeding time by 2 fold at 15.8 to 591.8 ug/kg, iv administered as bolus infusion for 1 min followed by 8.7 to 378.7 ug/kg/min, iv administered as continuous infusion for 29 mins measured up to 15 mins; type: functional, Canis lupus familiaris
How it was run: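 Anaesthetized, intubated, ventilated beagles (N = 2). Femoral artery intima damaged and flow reduced to give cyclic flow reductions. Control period vehicle iv (30% cyclodextrin). Then 5 ascending 30-min periods, each a bolus over 1 min plus continuous infusion for 29 min. Tongue incision bleeding time from 15 min, capped at 15 min. Blood at 20 min for ex vivo aggregation and plasma level. EC50 fitted sigmoidally; EC_BT:2 from an exponential fit.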

[7] = target: Phosphatidylinositol 4,5-bisphosphate 3-kinase catalytic subunit gamma isoform (Homo sapiens, UniProt P48736); assay: Inhibition of human recombinant His6-tagged PI3K […] expressed in baculovirus infected cells using DiC8-PI(4,5)P2 as substrate after 20 mins by AlphaScreen assay
Phosphatidylinositol 4,5-bisphosphate 3-kinase catalytic subunit gamma isoform, sequence (P48736 whole entry, canonical isoform): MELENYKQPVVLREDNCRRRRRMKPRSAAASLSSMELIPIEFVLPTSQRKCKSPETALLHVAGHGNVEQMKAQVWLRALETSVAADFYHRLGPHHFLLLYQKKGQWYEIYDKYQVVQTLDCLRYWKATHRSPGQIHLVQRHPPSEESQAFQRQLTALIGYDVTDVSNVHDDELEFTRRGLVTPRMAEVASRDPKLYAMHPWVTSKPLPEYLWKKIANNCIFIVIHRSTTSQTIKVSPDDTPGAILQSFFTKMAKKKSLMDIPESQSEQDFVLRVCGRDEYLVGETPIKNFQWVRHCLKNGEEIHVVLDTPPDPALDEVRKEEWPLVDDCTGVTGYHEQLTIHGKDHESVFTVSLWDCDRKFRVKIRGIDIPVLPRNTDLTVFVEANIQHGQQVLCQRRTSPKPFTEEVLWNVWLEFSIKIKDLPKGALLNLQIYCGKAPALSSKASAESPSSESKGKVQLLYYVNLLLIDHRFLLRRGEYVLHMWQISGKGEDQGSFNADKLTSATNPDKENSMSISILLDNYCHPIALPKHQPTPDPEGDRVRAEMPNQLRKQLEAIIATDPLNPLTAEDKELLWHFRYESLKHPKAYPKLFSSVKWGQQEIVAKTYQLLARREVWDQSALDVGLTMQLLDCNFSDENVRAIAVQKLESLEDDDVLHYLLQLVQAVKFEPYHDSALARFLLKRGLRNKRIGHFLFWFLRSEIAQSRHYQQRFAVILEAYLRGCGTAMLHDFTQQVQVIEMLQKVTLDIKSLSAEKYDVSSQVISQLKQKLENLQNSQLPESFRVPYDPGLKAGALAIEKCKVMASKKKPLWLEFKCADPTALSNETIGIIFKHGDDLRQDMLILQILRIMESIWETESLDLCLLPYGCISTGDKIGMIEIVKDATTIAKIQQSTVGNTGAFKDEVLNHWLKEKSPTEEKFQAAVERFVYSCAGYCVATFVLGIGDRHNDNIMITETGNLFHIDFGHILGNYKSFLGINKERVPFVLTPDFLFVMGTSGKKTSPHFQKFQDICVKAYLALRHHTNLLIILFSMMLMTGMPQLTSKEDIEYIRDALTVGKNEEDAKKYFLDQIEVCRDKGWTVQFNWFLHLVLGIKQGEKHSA

[8] = target: Voltage-gated inwardly rectifying potassium channel KCNH2 (Homo sapiens, UniProt Q12809); assay: Inhibition of human ERG expressed in CHO cells at 31.6 uM by patch clamp assay; type: cell-based
Voltage-gated inwardly rectifying potassium channel KCNH2, sequence (Q12809 whole entry): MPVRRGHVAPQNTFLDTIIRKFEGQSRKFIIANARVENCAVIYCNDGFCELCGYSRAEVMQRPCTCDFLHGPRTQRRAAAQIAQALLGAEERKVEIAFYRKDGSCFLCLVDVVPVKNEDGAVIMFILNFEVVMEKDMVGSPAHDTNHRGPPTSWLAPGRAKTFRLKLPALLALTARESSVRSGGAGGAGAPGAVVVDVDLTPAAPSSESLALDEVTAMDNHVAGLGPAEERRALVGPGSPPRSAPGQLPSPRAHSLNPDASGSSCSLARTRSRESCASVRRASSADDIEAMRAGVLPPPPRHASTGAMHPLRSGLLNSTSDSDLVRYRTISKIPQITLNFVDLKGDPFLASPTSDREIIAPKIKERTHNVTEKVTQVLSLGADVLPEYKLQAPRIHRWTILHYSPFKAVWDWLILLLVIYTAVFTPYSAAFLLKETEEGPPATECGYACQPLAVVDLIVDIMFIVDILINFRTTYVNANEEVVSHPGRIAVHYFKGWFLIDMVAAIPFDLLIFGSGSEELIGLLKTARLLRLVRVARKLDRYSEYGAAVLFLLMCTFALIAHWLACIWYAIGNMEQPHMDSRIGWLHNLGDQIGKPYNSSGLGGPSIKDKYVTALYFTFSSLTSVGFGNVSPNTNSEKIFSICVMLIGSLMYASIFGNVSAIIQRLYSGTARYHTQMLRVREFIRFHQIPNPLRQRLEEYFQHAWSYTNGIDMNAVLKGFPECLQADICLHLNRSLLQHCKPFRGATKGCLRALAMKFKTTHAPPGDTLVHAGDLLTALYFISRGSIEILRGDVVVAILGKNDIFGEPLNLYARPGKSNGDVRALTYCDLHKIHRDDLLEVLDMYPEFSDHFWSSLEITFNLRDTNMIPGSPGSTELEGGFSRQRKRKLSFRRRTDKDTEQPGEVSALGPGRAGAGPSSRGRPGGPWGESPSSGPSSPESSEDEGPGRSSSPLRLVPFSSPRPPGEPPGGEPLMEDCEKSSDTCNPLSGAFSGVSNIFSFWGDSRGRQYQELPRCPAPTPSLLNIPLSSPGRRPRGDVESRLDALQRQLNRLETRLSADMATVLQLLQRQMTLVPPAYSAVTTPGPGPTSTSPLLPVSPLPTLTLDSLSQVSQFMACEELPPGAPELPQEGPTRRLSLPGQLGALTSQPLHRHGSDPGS

[9] = target: Voltage-dependent L-type calcium channel subunit alpha-1C (Homo sapiens, UniProt Q13936); assay: Inhibition of human CaV1.2 expressed in CHO cells at 31.6 uM by patch clamp assay; type: cell-based
[10] = Clearance in fasted Beagle dog at 1 umol/kg, iv and 2 umol/kg, po; type: ADME, organism-based, Canis lupus familiaris; conditions: in vivo
How it was run: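 Fasted male Beagle dogs, iv and po (N = 2 per route). Parameters derived by noncompartmental analysis of plasma concentrations.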

C[C@H]1CN(c2cc(N(CCO)Cc3cccc4ccccc34)[nH]c(=O)n2)CCO1
fraction unbound at 18 h [1]: 0.3 | inhibition (INH) [2]: Not Active | IC50 [3]: 0.038 µM | Activity [4]: Non-toxic | solubility [5]: 100 µM (≈ 39.4 µg/mL) | Activity (Rattus norvegicus): Non-toxic | inhibition (INH) [6]: Not Active | IC50 (Cytochrome P450 2C9): 4 µM | Activity (Canis familiaris): 14.8 µM | IC50 [7]: 97.4 µM | inhibition (INH) [8]: Not Active | inhibition (INH) [9]: Not Active | clearance [10]: 18 mL/min/kg
